Yeast growth tox: Inhibits yeast growth, turbidity readout. S. cerevisiae wild-type growth, A595 turbidity, 16 h. growth inhibition, % at 25 µM (by protocol). hit rate 0.3% among 30,000. AID 685;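 active means mutant and wild-type yeast strains alike exhibit over 30% growth inhibition; inconclusive means a strain exceeds 50% while the second remains under 30%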;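 further: 0% = untreated cell controls and 100% = YPD media blanks without cells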
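Test system: Wild-type and eIF2Bepsilon-R284H mutant S. cerevisiae, screened separately | Dosing: Single 25 µM compound dose in 0.2% DMSO | Schedule: 16 h compound exposure during growth at 30 °C | Detection: A595 turbidity | Evaluation: Growth inhibition (%) versus cell controls and blanks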
eIF2B yeast act: eIF2B (yeast) activity modulation | inhibition, % at 25 µM (by protocol) | S. cerevisiae eIF2B-epsilon R284H, GCN4-lacZ luminescence | hit rate 0.91% among 27,000 | AID 688;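 active means mutant luminescence inhibited past about 50% while wild type luminescence and mutant growth stay under set limits, limit read from the data; inconclusive means mutant versus wild type luminescence inhibition gap past a set limit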
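System: Yeast eIF2B-epsilon R284H mutant carrying GCN4–beta-galactosidase fusion | Read-out basis: Percent inhibition, luminescence and growth | Compound: 25 µM single dose | Times: 16 h at 30 °C exposure | Measured by: Luminescence and A595 | Buffer or medium: YPD medium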
The depositor's hits bear a star; ? = inconclusive; · = not tested or not shown; ! = not active in a repeat. Rows were chosen to be rich in hits. Some 1% of all compounds tested hit in one or more screens of this group.

SMILES	Yeast growth tox	eIF2B yeast act
O=C(NCc1cccnc1)C1CCCN(Cc2cnn(-c3ccccc3)c2-n2cccc2)C1 (configuration not stated)	18	1
CCOc1ccc(C(=O)N2CCSC2=S)cc1	-19	15
CCCC(=O)N(CCN(C(=O)CCC)c1ccccc1)c1ccccc1	6	20
CC(OC(=O)C1CCN(S(=O)(=O)c2ccc(Cl)cc2)CC1)C(=O)N1CCc2ccccc21 (configuration not stated)	-4	-30
COc1cc2[nH]c(=S)n(N(C(C)=O)C(C)=O)c(=O)c2cc1OC	27	·
COC(=O)Nc1cc(C(F)(F)F)ccc1N1CCN(c2ccccc2)CC1	8	2
O=c1ccccn1Cc1c(F)cccc1Cl	-2	·
COC(=O)c1ccccc1NC(=O)CSc1nnc(-c2ccc(OC)cc2)n1C	21	3
C/C(=C\C(=O)c1ccccc1)Nc1ccc(O)cc1	15	20
Cc1ccccc1-c1cc(-c2ccccc2O)n[nH]1	18	20
CC(C(=O)N1CCc2ccccc21)n1cccc1 (configuration not stated)	-14	15
CCOc1ccc(-c2[nH]ncc2Oc2cccc(OC)c2)c(O)c1	6	-1
CCS(=O)(=O)n1nc(-c2ccccc2)nc1SC	22	-8
N#Cc1c(/N=C/c2cccs2)sc2c1CCC2	0	-14
O=C(CSc1ccc(-c2ccccc2)nn1)NCc1ccco1	3	40
O=C(c1ccc(Cl)cc1)N1CCN(c2ccc(F)cc2)CC1	59*	42
CCOc1ccccc1N=c1oc2cc(O)ccc2cc1C(=O)NCC1CCCO1 (configuration not stated)	-5	·
CC(C(=O)O)n1c(C(F)(F)F)nc2ccccc21 (configuration not stated)	14	20
COc1ccc(-c2nn(C)c(=O)c3ccccc23)cc1NC(=O)Cn1nc(-c2ccccc2)c2ccccc2c1=O	2	-20
CCOC(=O)CSc1nc2ccccc2n1CC(=O)NC(C)(C)C	15	18
CN(c1ccccc1)c1nc(-n2ccnc2)nc(-n2ccnc2)n1	-2	28
C=CCSc1nnc2c(n1)OC(c1cccnc1)N(C(C)=O)c1ccccc1-2 (configuration not stated)	-9	55*
O=C(COC(=O)CCc1ccc(S(=O)(=O)N2CCOCC2)cc1)Nc1ccc(Cl)cn1	10	17
O=C(CC1Nc2ccccc2NC1=O)NC1CCCCC1 (configuration not stated)	-16	58*
COc1cccc(CN(CC2CCCO2)S(=O)(=O)c2ccc(S(=O)(=O)N(C)C)cc2)c1 (configuration not stated)	3	·
SMILES	Yeast growth tox	eIF2B yeast act
Cc1noc(C)c1C(=O)Nc1ccc2c(c1)CCC2	·	65*
COc1ccc(S(=O)(=O)N2CCCCC2C(=O)O)cc1 (configuration not stated)	13	12
O=C(O)c1ccoc1CN1CCCCC1	9	47
COc1ccc(C2C(C(=O)NCCN(C)C)c3ccccc3C(=O)N2C)cc1OC (configuration not stated)	-20	-5
CN1CCN(c2nc(N3CCN(CCO)CC3)nc3ccccc23)CC1	-5	55*
CCOC(=O)CCP(=O)(O)C(O)c1ccccc1 (configuration not stated)	19	12
N#Cc1c(/N=C/c2cc(Br)cs2)sc2c1CCC2	0	60*
CC1=CC(=O)C=C(C)C1=NOS(=O)(=O)c1ccccc1	77*	·
CCOC(=O)C1=C(N)N2C(=O)C(C)SC2=C(C(=O)OCC)C1c1ccccc1 (configuration not stated)	-21	50
Cc1ccc(NS(=O)(=O)c2ccc(OCC(=O)N3CCOCC3)cc2)cc1	9	22
CCCCCOP(=O)(OCCCCC)C1(NS(=O)(=O)c2ccccc2)C=CC(=O)c2ccccc21 (configuration not stated)	-44	12
CCCCN1C(=O)CN(CCc2ccccc2)C(=O)C1c1ccc(OC)cc1 (configuration not stated)	1	58*
CCC(C)N(C(=O)COC(=O)c1[nH]c(C)c(C(C)=O)c1C)C1CCS(=O)(=O)C1 (configuration not stated)	-1	54*
CSc1nc2ccccc2n1CC(=O)Nc1cc(C(F)(F)F)ccc1N1CCOCC1	11	24
CC(Oc1ccc(C(=O)NC2CCCCC2)cc1)C(=O)O (configuration not stated)	1	·
O=C(NCc1ccncc1)c1ccc(Cl)c(S(=O)(=O)N2CCOCC2)c1	·	19
O=C(NC1CCCCC1)c1ccc(S(=O)(=O)N2CCCC2)cc1	35*	40
Cc1ccc(S(=O)(=O)NNc2nc3ccccc3nc2C(F)(F)F)cc1	18	13
O=C1C2CC=CCC2C(=O)N1c1n[nH]c(CCc2ccccc2)n1 (configuration not stated)	4	·
O=C(c1ccccc1)N1CCc2ccccc21	27	12
Oc1ccc(Nc2nc3ccccc3nc2Nc2ccc(O)cc2)cc1	-5	·
CCc1cc2c(=O)n(-c3ccc(C)cc3)cnc2s1	-3	31
O=C(Nc1nnc(COc2ccc(Cl)cc2)s1)c1cccs1	2	50*
CN1C(=O)N(C)C2(c3ccccc3)NC(=O)NC12c1ccccc1 (configuration not stated)	3	54*
CC(=O)Nc1cc(C(F)(F)F)ccc1OCCOc1ccccc1	-6	55*
SMILES	Yeast growth tox	eIF2B yeast act
Cc1cc(NC(=O)COC(=O)C(Cc2ccccc2)NC(=O)c2ccco2)no1 (configuration not stated)	13	20
CC(=O)c1cccc(-n2nnnc2SCC(=O)Nc2cccc(NC(=O)c3ccco3)c2)c1	7	61*
COc1ccc(OC)c(C(c2nnnn2CCC(C)C)N2CCN(C(=O)c3ccco3)CC2)c1 (configuration not stated)	-10	7
COc1ccc(N2C(=O)CC(Sc3nc(C)cc(C)c3C#N)C2=O)cc1 (configuration not stated)	·	-17
CC(C)(C)C(=O)C(Cc1ccccc1)n1cncn1 (configuration not stated)	62*	26
COc1ccccc1NC(=O)CN(c1ccc(C)cc1)S(=O)(=O)c1c(C)n[nH]c1C	21	19
CCOc1ccccc1NC(=O)N1CCCC1C(=O)Nc1ccc(NC(C)=O)cc1 (configuration not stated)	5	-33
Cc1c(N=Cc2c(O)n(Cc3ccco3)c(=O)c3ccccc23)c(=O)n(-c2ccccc2)n1C	-20	51*!
CC(=O)/C=C(\C)Nc1ccc(-c2cnc(-c3ccccc3)o2)cc1	-21	70*
C=CCn1c(N)cc(=O)nc1SCC(=O)Nc1ccccc1	-11	58*
O=C(Nc1ccccc1C(=O)NC1CCCCC1)c1ccco1	-2	17
N/C(=N\OC(=O)c1ccccc1Cl)c1cccnc1	6	31
CCOC(=O)Cc1csc(NC(=O)CCc2ccc(S(=O)(=O)N3CCOCC3)cc2)n1	4	57*
O=C(CCl)Nc1cc(-c2ccccc2)nn1-c1ccccc1	59*	·
CCn1c(=O)n(CC(=O)Nc2cc(OC)c(OC)c(OC)c2)c(=O)c2ccccc21	1	·
Cc1cc2c(c(=O)n1CC1CCCO1)C(c1ccco1)C(C#N)=C(N)O2 (configuration not stated)	8	64*
COc1ccc(C2(C)NC(=O)N(CC(=O)Nc3ccc4c(c3)OCO4)C2=O)cc1OC (configuration not stated)	12	5
